# According to ChEMBL document CHEMBL3400028, “Evaluation of Aconitum diterpenoid alkaloids as antiproliferative agents” (2015):
# Key:
# Assay type in all cases: functional
# [1] = Selectivity ratio of GI50 for human KB cells to GI50 for multidrug-resistant P-gp expressing human KBVIN cells
# Summary of the method: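 Ratio of GI50 in parental KB to GI50 in P-gp-overexpressing KB-VIN. […] KB-VIN cells were grown 7–10 days without vincristine before the assay.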
# A549 = assay: Antiproliferative activity against human A549 cells by sulforhodamine B assay
# Summary of the method: (§1)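 Cells in RPMI 1640 (25 mM HEPES, 2 mM L-glutamine, 10% heat-inactivated FBS, antibiotics) at 37 °C, 5% CO2. Seeded at 3–5 × 10³/well with graded concentrations, paclitaxel as assay control, for 72 h. TCA-fixed, stained with 0.04% SRB, dye dissolved in 10 mM Tris, A515 read. GI50 is the concentration halving absorbance versus untreated cells; three or more experiments.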
# KB = assay: Antiproliferative activity against human KB cells by sulforhodamine B assay; summary of the method: as §1
# DU-145 = assay: Antiproliferative activity against human DU145 cells by sulforhodamine B assay; summary of the method: as §1
# [2] = Antiproliferative activity against multidrug-resistant P-gp expressing human KBVIN cells by sulforhodamine B assay
# Summary of the method: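 Vincristine-resistant KB subline kept in 100 nM vincristine, then grown 7–10 days without it before testing. RPMI 1640 with 10% FBS, 37 °C, 5% CO2. 3–5 × 10³ cells/well exposed 72 h to a concentration series, paclitaxel as assay control. SRB staining after TCA fixation, A515 read. GI50 is the 50% absorbance reduction versus untreated cells; three or more experiments.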
Compound,RatioGI50 [1],GI50 (A549),GI50 (KB),GI50 (DU-145),GI50 [2]
CCN1C[C@]2(COC)[C@H](O)C[C@H](O)[C@]34C1[C@@](O)([C@@H](O)[C@H]23)[C@@]1(O)C[C@H](OC)[C@H]2C[C@@H]4[C@@H]1[C@H]2O,>20,> 20 µM,> 20 µM,> 20 µM,> 20 µM
CCN1C[C@]2(COC)[C@H](O)C[C@H](O)[C@]34C1[C@@](O)([C@@H](OC)[C@H]23)[C@@]1(O)C[C@H](OC)[C@H]2C[C@@H]4[C@@H]1[C@H]2O,>20,> 20 µM,> 20 µM,> 20 µM,> 20 µM
CO[C@H]1[C@@H]2C[C@@H]3[C@H]1[C@](O)(C[C@@H]2OC)[C@@]1(O)C2NC(=O)[C@]4(COC(=O)c5ccccc5N)CC[C@H](OC)[C@@]23[C@@H]4[C@@H]1OC,>20,> 20 µM,> 20 µM,> 20 µM,> 20 µM
CCN1C[C@]2(COC)[C@H](O)C[C@H](OC(C)=O)[C@]34C1[C@@](O)([C@@H](OC)[C@H]23)[C@@]1(O)C[C@H](OC)[C@H]2C[C@@H]4[C@@H]1[C@H]2O,>20,> 20 µM,> 20 µM,> 20 µM,> 20 µM
CCN1C[C@]2(C)CC[C@H](OC)[C@@]34[C@@H]5C[C@H]6[C@H](OC)[C@@H]5[C@@]5(C[C@@H]6OC)OCO[C@@]5(C(=O)[C@H]23)[C@@H]14 [PACININE],>20,> 20 µM,> 20 µM,> 20 µM,> 20 µM
C=C1[C@H]2C[C@@H]3C4N5C[C@]6(C)CCC[C@@]47[C@@H]6[C@@]5(OC(=O)c4cccc(C(F)(F)F)c4)C[C@]3([C@@H]1O)[C@H]7[C@H]2OC(=O)c1cccc(C(F)(F)F)c1,>20,> 20 µM,> 20 µM,> 20 µM,> 20 µM
CCN1C[C@]2(COC)CC[C@H](OC(=O)c3ccc([N+](=O)[O-])cc3)[C@]34C1[C@@](O)([C@@H](OC)[C@H]23)[C@@]1(O)C[C@H](OC)[C@H]2C[C@@H]4[C@@H]1[C@H]2O,>20,> 20 µM,> 20 µM,> 20 µM,> 20 µM
C=C1[C@H]2C[C@H]3C4N5C[C@]6(C)CCC[C@]47[C@H]([C@H]2O)C3(C[C@]5(O)[C@H]67)[C@@H]1O [PSEUDOKOBUSINE],>20,> 20 µM,> 20 µM,> 20 µM,> 20 µM
C=C1[C@H]2C[C@@H]3C4N5C[C@]6(C)CCC[C@@]47[C@@H]6[C@@H]5C[C@]3([C@@H]1OC(=O)/C=C/c1cccc(C(F)(F)F)c1)[C@H]7[C@H]2OC(=O)/C=C/c1cccc(C(F)(F)F)c1,1.3,5.5 µM,4.1 µM,6.2 µM,3.1 µM
C=C1[C@H]2C[C@@H]3C4N5C[C@]6(C)CCC[C@@]47[C@@H]6[C@@]5(OC(=O)c4ccc([N+](=O)[O-])cc4)C[C@]3([C@@H]1OC(=O)c1ccc([N+](=O)[O-])cc1)[C@H]7[C@H]2O,>20,> 20 µM,> 20 µM,> 20 µM,> 20 µM
C=C1[C@H]2C[C@@H]3C4N5C[C@]6(C)CCC[C@@]47[C@@H]6[C@@]5(O)C[C@]3([C@@H]1O)[C@H]7[C@H]2OC(=O)c1ccc(C(F)(F)F)cc1,10,10 µM,10 µM,10 µM,10 µM
C=C1[C@H]2C[C@@H]3C4N5C[C@]6(C)CCC[C@@]47[C@@H]6[C@@]5(OC(=O)c4ccc([N+](=O)[O-])cc4)C[C@]3([C@@H]1OC(=O)c1ccc([N+](=O)[O-])cc1)[C@H]7[C@H]2OC(=O)c1ccc([N+](=O)[O-])cc1,>20,> 20 µM,> 20 µM,> 20 µM,> 20 µM
CCN1C[C@@]2(COC)[C@H]3[C@@H](OC)[C@H]4C1[C@]3([C@@H](OC)C[C@H]2OC(C)=O)[C@@H]1C[C@@]2(O)[C@H](OC(=O)c3ccc(OC)cc3)[C@@H]1[C@]4(OC(C)=O)[C@@H](OC(C)=O)[C@@H]2OC,>20,> 20 µM,> 20 µM,> 20 µM,> 20 µM
CCN1C[C@]2(C)CC[C@H](O)[C@@]34C5C[C@@H]6[C@@H](OC)C[C@@](O)(C5[C@H]6O)[C@@H](CC23)C14 (stereo not given in full) [KARACOLINE],>20,> 20 µM,> 20 µM,> 20 µM,> 20 µM
CCN1C[C@@]2(COC)[C@H]3[C@@H](OC)C=C4[C@H]5[C@@H](OC(=O)c6ccc(OC)cc6)[C@](O)(C[C@H]5[C@@]35C1O[C@@H]2C[C@@H]5OC)[C@@H](OC)[C@@H]4O,>20,> 20 µM,> 20 µM,> 20 µM,> 20 µM
C=C1[C@H]2C[C@@H]3C4N5C[C@]6(C)CCC[C@@]47[C@@H]6[C@@H]5C[C@]3([C@@H]1OC(=O)c1ccc(F)cc1)[C@H]7[C@H]2OC(=O)c1ccc(F)cc1,0.73,8.1 µM,5.2 µM,6.8 µM,7.1 µM
C=C1[C@@H](OC(C)=O)[C@]23C[C@@H]1[C@@H](O)C[C@H]2[C@@]12C4C3C[C@@H]1[C@@]1(C)CC[C@H]2OC1N4CC [DEHYDROLUCIDUSCULINE],>20,> 20 µM,> 20 µM,> 20 µM,> 20 µM
CCN1C[C@]2(COC)[C@H](O)C[C@H](OC(C)=O)[C@]34C1[C@@](O)([C@@H](OC)[C@H]23)[C@@]1(O)C[C@H](OC)[C@H]2C[C@@H]4[C@@H]1[C@H]2OC(C)=O,>20,> 20 µM,> 20 µM,> 20 µM,> 20 µM
C=C1[C@H]2C[C@@H]3C4N5C[C@]6(C)CCC[C@@]47[C@@H]6[C@@]5(O)C[C@]3([C@@H]1OC(=O)c1cccnc1)[C@H]7[C@H]2OC(=O)c1cccnc1,>20,> 20 µM,> 20 µM,> 20 µM,> 20 µM
CCN1C(=O)[C@]2(C)CC[C@H](OC)[C@@]34[C@@H]5C[C@H]6[C@H](OC)[C@@H]5[C@@]5(C[C@@H]6OC)OCO[C@@]5([C@@H](O)[C@@H]32)[C@@H]14,>20,> 20 µM,> 20 µM,> 20 µM,> 20 µM
C=C1[C@H]2C[C@H]3C4N5C[C@]6(C)CCC[C@]47[C@H]([C@H]2OC(=O)/C=C/c2ccccc2)C3(C[C@]5(O)[C@H]67)[C@@H]1O,1.1,8.4 µM,7 µM,6.5 µM,6.4 µM
CCN1C[C@]2(COC)[C@H](O)C[C@H](O)[C@]34C1[C@@](O)([C@@H](OC)[C@H]23)[C@@]1(O)C[C@H](OC)[C@H]2C[C@@H]4[C@@H]1[C@H]2OC(=O)c1ccccc1,>20,> 20 µM,> 20 µM,> 20 µM,> 20 µM
C=C1[C@H]2C[C@@H]3C4N5C[C@]6(C)CCC[C@@]47[C@@H]6[C@@]5(O)C[C@]3([C@@H]1OC(=O)c1ccccc1)[C@H]7[C@H]2OC(=O)c1ccccc1,0.82,8.8 µM,5.2 µM,7.6 µM,6.3 µM
